These results are taken from ChEMBL document CHEMBL1149024, “Naturally occurring antiacne agents” (1994).

Test [1] concerns Cutibacterium acnes. The test can be described thus: Antimicrobial activity at exponential growth phase of Propionibacterium acnes ATCC 11827 assessed as log units reduction in CFU/ml at 1.56 ug/ml after 48 hrs by time-kill curve method. Type of test: functional, organism-based. In a few lines: (§1)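 Growth-phase time-kill: P. acnes ATCC 11827 was grown in NYG broth from a 1 × 10^6 to 5 × 10^6 CFU/ml inoculum. The compound (DMF stock) was added after 0, 8 or 32 h of incubation. Viable counts were taken 24 and 48 h after addition by serial 10-fold dilution plating on Actinomyces agar, incubated anaerobically at 37° for 3 days. Reduction is expressed as log CFU/ml.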

Test [2] deals with Cutibacterium acnes. The test can be described thus: Antimicrobial activity Propionibacterium acnes ATCC 11827 after 2 days by broth dilution method. Type of test: functional. In a few lines: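 Serial twofold dilutions in DMF; 30 µl of each added to 3 ml NYG broth (0.8% nutrient broth, 0.5% yeast extract, 0.1% glucose), then inoculated with 30 µl of a two-day-old culture. Incubated 2 days at 37°; growth read as turbidity (OD 660 nm). MIC is the lowest concentration giving complete growth inhibition, determined at least twice.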

The subject of test [3] is Cutibacterium acnes. In words: Antimicrobial activity at exponential growth phase of Propionibacterium acnes ATCC 11827 assessed as log units reduction in CFU/ml at 6.25 ug/ml after 48 hrs by time-kill curve method. Type of test: functional, organism-based. In a few lines: as §1
Test [4] relates to Cutibacterium acnes. The test can be described thus: Antimicrobial activity at lag growth phase of Propionibacterium acnes ATCC 11827 assessed as log units reduction in CFU/ml at 25 ug/ml after 48 hrs by time-kill curve method. Type of test: functional. In a few lines:
(§2)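 A 30 µl aliquot of two-day-old culture went into 3 ml NYG broth (initial inoculum 1 × 10^6 to 5 × 10^6 CFU/ml). Compound, dissolved in DMF, was added at set times after incubation began. Viable counts were taken 24 and 48 h after addition from serial 10-fold dilutions plated on Actinomyces agar, incubated anaerobically 3 days at 37°.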

The subject of test [5] is Cutibacterium acnes. The test can be described thus: Antimicrobial activity Propionibacterium acnes ATCC 11827 at 1.56 ug/ml after 3 days by time-kill curve method. Type of test: functional, organism-based. In a few lines:
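P. acnes ATCC 11827, from a two-day-old culture, was inoculated into NYG broth (0.8% nutrient broth, 0.5% yeast extract, 0.1% glucose) containing the compound predissolved in DMF. Initial inoculum was 1 × 10^6 to 5 × 10^6 CFU/ml. Viable counts were taken at 8, 24 and 48 h from serial 10-fold dilutions on Actinomyces agar, incubated anaerobically at 37° for 3 days.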

Test [6] has as its system Cutibacterium acnes. In words: Antimicrobial activity at exponential growth phase of Propionibacterium acnes ATCC 11827 assessed as log units reduction in CFU/ml at 25 ug/ml after 48 hrs by time-kill curve method. Type of test: functional, organism-based. The gist of the method: as §2
Setting [7] is: Cutibacterium acnes, ATCC 11827, 48 h.
Where [8] appears, read: Cutibacterium acnes, ATCC 11827, 48 h, read-out: MIC.

In brackets after ≈: the same amount, converted by molar mass. Activity calls are given as the source filed them. No cut-off for these calls is given here.

For the compound `CCCCCCCCCCCCCCCO`, the result in test [1] and in test [3] was inactive. Further, in test [2] (setting [7]), the MBC was 1.56 µg/mL (≈ 6.83 µM). Besides, in test [2] (setting [8]), the MIC is 0.78 µg/mL (≈ 3.41 µM). Moreover, the Activity in test [4] was greater than 2. Besides, the outcome in test [5] and in test [6] was Active. Turning to `CCCCCCCCCCCCCCCCCO`, in test [2] (setting [8]), the MIC is greater than 800 µg/mL.

With `CCCCCCCCc1cccc(O)c1C(=O)O`, the MIC in test [2] (setting [8]) is 3.13 µg/mL (≈ 12.5 µM). As to `CCCCCCCCCCc1cccc(O)c1C(=O)O`, the MIC in test [2] (setting [8]) worked out at 1.56 µg/mL (≈ 5.6 µM).

Regarding `CCCCCCCCCCC(C)O` (configuration not stated), in test [2] (setting [8]), the MIC amounted to 12.5 µg/mL (≈ 67.1 µM). `CCCCCCCCCCCCCCC(C)O` (configuration not stated): the minimal inhibitory concentration (MIC) in test [2] (setting [8]) came out at 0.78 µg/mL (≈ 3.22 µM).

Take `CCCCCCCCCCCCC(C)O` (configuration not stated): in test [2] (setting [8]), the MIC came out at 3.13 µg/mL (≈ 14.6 µM).

In the case of `CCC/C=C\C/C=C\CCCCCCCc1cccc(O)c1C(=O)O`, in test [2] (setting [8]), the MIC is 0.78 µg/mL (≈ 2.26 µM).

With `CCCCCCCCCCCCc1cccc(O)c1C(=O)O`, in test [2] (setting [8]), the MIC turned out to be 0.39 µg/mL (≈ 1.27 µM). Same read-out and setting: in the case of `CCCCCCCCCCCCCCCCCCCCc1cccc(O)c1C(=O)O` it was greater than 800 µg/mL; in that of `CCCCCCC(O)CC` (configuration not stated), 200 µg/mL (≈ 1390 µM); in that of `CCCCCc1cccc(O)c1C(=O)O`, 100 µg/mL (≈ 480 µM). For `Cc1cccc(O)c1C(=O)O`, the MIC in test [2] (setting [8]) stood at 200 µg/mL (≈ 1310 µM). Same read-out and setting: as for `CCCCCCC(C)O` (configuration not stated), the figure is 800 µg/mL (≈ 6140 µM). As to `CCCCCCCCCCCCCCCCC(C)O` (configuration not stated), the MIC in test [2] (setting [8]) is greater than 800 µg/mL. Same read-out and setting: in the case of `C=C1[C@H]2CC[C@H](C2)C1(C)C` it was 25 µg/mL (≈ 184 µM); in that of `CCCCCCCCCCCCCCCCCCCCO` [1-EICOSANOL], greater than 800 µg/mL. As for `CCCCCCCO` [1-HEPTANOL], the MBC in test [2] (setting [7]) was determined as 800 µg/mL (≈ 6880 µM). Moreover, the MIC in test [2] (setting [8]) came to 400 µg/mL (≈ 3440 µM).

As for `CCCCCCO` [1-HEXANOL], in test [2] (setting [8]), the MIC is greater than 800 µg/mL. On to `CCCCCC(C)O` (configuration not stated) [2-HEPTANOL], for which, in test [2] (setting [8]), the MIC was determined as 800 µg/mL (≈ 6880 µM). Same read-out and setting: in the case of `CCCCC(C)O` (configuration not stated) [2-HEXANOL] it was 800 µg/mL (≈ 7830 µM); in that of `CCCCCCCC(C)O` (configuration not stated) [2-NONANOL], 400 µg/mL (≈ 2770 µM); in that of `CCCCC(O)CC` (configuration not stated) [3-HEPTANOL], 800 µg/mL (≈ 6880 µM). Same read-out and setting: in the case of `CCCCCC(O)CC` (configuration not stated) [3-OCTANOL] it was 400 µg/mL (≈ 3070 µM); in that of `CC1=C[C@@H]2C(=C(C)CC[C@H]2C(C)C)CC1` [(+)-DELTA-CADINENE], 3.13 µg/mL (≈ 15.3 µM); in that of `C=C1[C@@H]2CC[C@@H](C2)C1(C)C` [(-)-CAMPHENE], 25 µg/mL (≈ 184 µM). As for `CC(C)C1=CC2=CC[C@@H]3[C@](C)(CCC[C@@]3(C)C(=O)O)[C@H]2CC1` [ABIETIC ACID], in test [2] (setting [8]), the MIC stood at 25 µg/mL (≈ 82.7 µM).

As for `C/C1=C\CC/C(C)=C/CC(C)(C)/C=C/C1` [ALPHA-HUMULONE], the MIC in test [2] (setting [8]) was 3.13 µg/mL (≈ 15.3 µM). Turning to `CC1=CCC2CC1C2(C)C` (stereo not drawn) [ALPHA-PINENE], the MIC in test [2] (setting [8]) stood at 25 µg/mL (≈ 184 µM).

On to `CC1=CC[C@@H](C(C)(C)O)CC1` [ALPHA-TERPINEOL], for which the MIC in test [2] (setting [8]) is 100 µg/mL (≈ 648 µM). As for `C=CC/C=C\C/C=C\CCCCCCCc1cccc(O)c1C(=O)O` [ANACARDIC ACID], in test [2] (setting [8]), the MIC is 0.78 µg/mL (≈ 2.28 µM). With `CCCCCCCCCCCCCCCc1cccc(O)c1C(=O)O` [ANACARDIC ACID], the MIC in test [2] and in test [2] (setting [8]) was 0.78 µg/mL (≈ 2.24 µM) each time.

For `C/C=C/c1ccc(OC)cc1` [ANETHOLE], the MIC in test [2] (setting [8]) amounted to 100 µg/mL (≈ 675 µM). With `C=C1CC/C=C(\C)CC[C@@H]2[C@@H]1CC2(C)C` [BETA-CARYOPHYLLENE], the MIC in test [2] (setting [8]) turned out to be 6.25 µg/mL (≈ 30.6 µM). Still for that read-out and setting: in the case of `C=C1CCC2CC1C2(C)C` (stereo not drawn) [BETA-PINENE] it was 100 µg/mL (≈ 734 µM); in that of `CC[C@H](CC[C@@H](C)[C@H]1CC[C@H]2[C@@H]3CC=C4C[C@@H](O)CC[C@]4(C)[C@H]3CC[C@]12C)C(C)C` [BETA-SITOSTEROL], greater than 800 µg/mL; in that of `CC1(C)C2CCC1(C)C(O)C2` (configuration not stated) [BORNEOL], 200 µg/mL (≈ 1300 µM). Same read-out and setting: as for `Cn1c(=O)c2c(ncn2C)n(C)c1=O` [CAFFEINE], the figure is greater than 400 µg/mL. In the case of `CC12CCC(CC1=O)C2(C)C` (configuration not stated) [CAMPHOR], the MIC in test [2] (setting [8]) is 200 µg/mL (≈ 1310 µM).
